Article PMC7808142 (ACS Omega, 2020)

Columns and labels:
[1] = Stability in rat plasma under different storage conditions; type: in vitro ADME; details: n = 5
[2] = Pharmacokinetics in rats after intravenous and oral administration; type: in vivo, Sprague-Dawley rats; details: rat; for AUC(0-inf) / AUC(0-t) / C0 / MRT last / Vd / clearance / half-life / Cmax / bioavailability / Tmax: male, Sprague-Dawley, plasma; for half-life: t1/2, rat; for half-life / Tmax / AUCextr / t1/2: n = 3
Summary of the method: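 Male SD rats (220–250 g), fasted 12 h, with jugular vein cannulae placed 2 days earlier under pentobarbital. Groups of 3 received 5 mg/kg iv (2 mg/mL with 30% HP-β-CD) or 100 mg/kg po (10 mg/mL suspension in 0.5% CMC-Na). Plasma (50 μL) was mixed with terfenadine internal standard and analysed by MRM LC-MS/MS (calibration 1.00–1000 ng/mL). Parameters are mean ± SD.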

[3] = autosampler for 24 h (4 °C), spiked 2.00 ng/mL
[4] = autosampler for 24 h (4 °C), spiked 50.0 ng/mL
[5] = autosampler for 24 h (4 °C), spiked 800 ng/mL
[6] = long-term (30 days at -80 °C), spiked 2.00 ng/mL
[7] = long-term (30 days at -80 °C), spiked 50.0 ng/mL
[8] = long-term (30 days at -80 °C), spiked 800 ng/mL
[9] = three freeze/thaw cycles, spiked 2.00 ng/mL
[10] = three freeze/thaw cycles, spiked 50.0 ng/mL
[11] = three freeze/thaw cycles, spiked 800 ng/mL

Structure (SMILES)	stability, measured concentration [1, 3] [ng/mL]	stability, accuracy (%, RE) [1, 4] [%]	stability, measured concentration [1, 4] [ng/mL]	stability, accuracy (%, RE) [1, 5] [%]	stability, measured concentration [1, 5] [ng/mL]	stability, accuracy (%, RE) [1, 6] [%]	stability, measured concentration [1, 6] [ng/mL]	stability, accuracy (%, RE) [1, 7] [%]	stability, measured concentration [1, 7] [ng/mL]	stability, accuracy (%, RE) [1, 8] [%]	stability, measured concentration [1, 8] [ng/mL]	stability, measured concentration [1, 9] [ng/mL]	stability, accuracy (%, RE) [1, 10] [%]	stability, measured concentration [1, 10] [ng/mL]	stability, accuracy (%, RE) [1, 11] [%]	stability, measured concentration [1, 11] [ng/mL]	AUC(0-inf) ([2]; iv, 5 mg/kg) [ng·h/mL]	AUC(0-t) ([2]; iv, 5 mg/kg) [ng·h/mL]	C0 ([2]; iv, 5 mg/kg) [ng/mL]	MRT last ([2]; iv, 5 mg/kg) [h]	further results
C[C@@H]1CC[C@H]2[C@@H](C)C(=O)O[C@@H]3O[C@@]4(C)CC[C@@H]1[C@]32OO4 [artemisinin, Artemisinin]	1.91 ± 0.02	91.0	45.5 ± 0.66	97.1	777 ± 6.68	97.3	1.95 ± 0.02	91.3	45.7 ± 1.46	95.2	762 ± 9.29	1.90 ± 0.02	95.2	47.6 ± 0.52	96.3	770 ± 9.11	130 ± 39.1	129 ± 38.9	700 ± 166	0.408 ± 0.066	stability, accuracy (%, RE) [1, 3]: 95.7%; stability, accuracy (%, RE) [1, 9]: 95.2%; Vd ([2]; iv, 5 mg/kg): 45.1 ± 12.3 L/kg; clearance ([2]; iv, 5 mg/kg): 674 ± 174 mL/min/kg; half-life ([2]; iv, 5 mg/kg, i.v. 5 mg/kg): 0.77 ± 0.06 h; AUC(0-inf) ([2]; po, 100 mg/kg): 318 ± 21.6 ng·h/mL; AUC(0-t) ([2]; po, 100 mg/kg): 309 ± 22.3 ng·h/mL; Cmax ([2]; po, 100 mg/kg): 65.1 ± 10.4 ng/mL; MRT last ([2]; po, 100 mg/kg): 3.46 ± 0.249 h; bioavailability ([2]; po, 100 mg/kg): 12.2 ± 0.832%; Tmax ([2]; po, 100 mg/kg, p.o. 100 mg/kg): 1.33 ± 0.58 h; half-life ([2]; po, 100 mg/kg, p.o. 100 mg/kg): 2.22 ± 0.25 h; time after which the compound could not be detected in blood ([2]; i.v. 5 mg/kg): 4 h; AUCextr ([2]; i.v. 5 mg/kg): 0.967 ± 0.110%; t1/2 ([2]; i.v. 5 mg/kg, 5 mg/kg): 0.773 ± 0.0598 h; time until which the compound was detectable in plasma (above LLOQ) ([2]; p.o. 100 mg/kg): 12 h; AUCextr ([2]; p.o. 100 mg/kg): 2.89 ± 0.999%
C[C@@H]1CC[C@H]2[C@@H](C)C(=O)O[C@@H]3O[C@@]4(C)CC[C@@H]1[C@]32O4 [deoxyartemisinin, Deoxyartemisinin]	2.18 ± 0.10	99.0	53.9 ± 1.66	99.0	782 ± 26.3	101.5	2.03 ± 0.07	108.4	54.2 ± 1.91	96.0	768 ± 50.2	1.98 ± 0.08	109.1	52.3 ± 0.99	109.1	774 ± 16.0	222 ± 47.1	219 ± 46.1	1070 ± 173	0.671 ± 0.183	Vd ([2]; iv, 5 mg/kg): 48.3 ± 8 L/kg; clearance ([2]; iv, 5 mg/kg): 385 ± 74.5 mL/min/kg; half-life ([2]; iv, 5 mg/kg, i.v. 5 mg/kg): 1.12 ± 0.16 h; AUC(0-inf) ([2]; po, 100 mg/kg): 71 ± 14.1 ng·h/mL; AUC(0-t) ([2]; po, 100 mg/kg): 67.3 ± 14.2 ng·h/mL; Cmax ([2]; po, 100 mg/kg): 62.4 ± 31.3 ng/mL; MRT last ([2]; po, 100 mg/kg): 1.21 ± 0.388 h; bioavailability ([2]; po, 100 mg/kg): 1.6 ± 0.317%; Tmax ([2]; po, 100 mg/kg, p.o. 100 mg/kg): ~0.39 h; half-life ([2]; po, 100 mg/kg, p.o. 100 mg/kg): 1.12 ± 0.156 h; time after which the compound could not be detected in blood ([2]; i.v. 5 mg/kg): 8 h; AUCextr ([2]; i.v. 5 mg/kg): 1.33 ± 0.214%; t1/2 ([2]; i.v. 5 mg/kg, 5 mg/kg): 1.45 ± 0.059 h; time until which the compound was detectable in plasma (above LLOQ) ([2]; p.o. 100 mg/kg): 6 h; AUCextr ([2]; p.o. 100 mg/kg): 5.33 ± 1.92%
